Test results: ChEMBL document CHEMBL1122329, “Synthesis and antianxiety activity of (omega-piperazinylalkoxy)indan derivatives” (J Med Chem, 1983)

Tests used:
Mus musculus [1] = test: Anti-morphine activity against the morphine-induced Straub''s tail reaction in mice expressed as % inhibition at 25 mg/kg peroral administration; assay type: functional; settings: route oral
How it was run: (§1)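 Six mice per group received test compounds orally 1 h before morphine (20 mg/kg ip). Straub's tail reaction was scored as the index of morphine's CNS stimulant action.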

Mus musculus [2] = test: Cataleptogenic action in mice on peroral administration; value ranges from 26-93; assay type: functional; settings: po
How it was run: (§2)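 Six mice per group were dosed orally 1 h before testing. Forepaws were placed on a horizontal steel bar to force an abnormal posture. Holding the posture over 30 s counted as catalepsy. ED50 was the dose giving catalepsy in 50% of animals, with 95% confidence limits.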

Mus musculus [3] = test: Anti-fighting potency against foot shock induced fighting behavior in mice expressed as % inhibition at 25 mg/kg peroral administration; assay type: functional; settings: route oral
Mus musculus [4] = test: Evaluated for hypothermic activity in mice at 30 mg/kg on peroral administration; assay type: functional; settings: route oral
How it was run: (§3)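 Six mice per group were dosed orally 1 h before testing. Rectal temperature was read with an electronic thermometer. Results are given as degrees of hypothermia (Δt °C) versus an untreated group.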

Rattus norvegicus [5] = test: Evaluated for neuroleptic-like property using open-field test in rats(increase in ambulation at 3 to 20mg/kg on peroral administration; value may range from 8.1 to 13.2; assay type: functional; settings: po
Rattus norvegicus [6] = test: Evaluated for neuroleptic-like property using anti-methamphetamine test in rats on peroral administration; value may range from 20 to 79; assay type: functional; settings: po
How it was run: (§4)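 Groups of six rats were dosed orally, then given methamphetamine 5 mg/kg ip 1 h later. Stereotypy was scored 0–4: sleep/eyes closed 0, motionless/eyes open 1, moving around cage 2, sniffing 3, continuous licking or gnawing 4. ED50 was the dose halving mean score versus controls, with 95% confidence limits.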

[7] = Toxicity on peroral administration to mice; assay type: organism-based; settings: mouse, in vivo, po
How it was run: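 Oral dosing to mice, eight per group; LD50 calculated by Litchfield-Wilcoxon method.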

[8] = Ratio of muscle relaxant action to antifighting effect; assay type: functional
How it was run: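 Muscle relaxation was measured by traction test in mice (eight per group), 1 h after oral dosing. Forepaws were placed on a horizontal wire bar 30 cm high. Failure to bring the hind feet onto the wire within 5 s counted as relaxation. This action was set in ratio with the antifighting effect.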

Mus musculus [9] = test: Anti-morphine activity against the morphine-induced Straub's tail reaction in mice on peroral administration; assay type: functional; settings: po
How it was run: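 Mice, six per group, dosed orally with test compound 1 h before morphine (20 mg/kg ip); Straub's tail reaction scored as index of morphine CNS stimulation.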

Mus musculus [10] = test: Cataleptogenic action in mice on peroral administration; value may range from 30 to 71; assay type: functional; settings: po; how it was run: as §2
Mus musculus [11] = test: Anti-morphine activity against morphine-induced Straub''s tail reaction in mice expressed as % inhibition at 25 mg/kg peroral administration; assay type: functional; settings: route oral; how it was run: as §1
Mus musculus [12] = test: Evaluated for hypothermic activity in mice at 30 mg/kgo n peroral administration; assay type: functional; settings: dose 30 mg/kg; route oral; how it was run: as §3
Rattus norvegicus [13] = test: Evaluated for neuroleptic-like property using open-field test in rats(increase in ambulation at 3 to 20 mg/kg on peroral administration; value may range from 11.9 to 23.1; assay type: functional; settings: dose mg/kg 3-20, route oral
Rattus norvegicus [14] = test: Evaluated for neuroleptic-like property using anti-methamphetamine test in rats on peroral administration; assay type: functional; settings: po; how it was run: as §4
Mus musculus [15] = test: Cataleptogenic action in mice on peroral administration; assay type: functional; settings: po; how it was run: as §2
Rattus norvegicus [16] = test: Evaluated for neuroleptic-like property using open-field test in rats(increase in ambulation at 3 to 20 mg/kg on peroral administration; assay type: functional; settings: dose mg/kg 3-20, route oral

Structure (SMILES)	inhibition in vivo at 25 mg/kg (Mus musculus [1])	ED50 (Mus musculus [2])	inhibition in vivo at 25 mg/kg (Mus musculus [3])	Delta t (Mus musculus [4])	ED50 (Rattus norvegicus [5])	ED50 (Rattus norvegicus [6])	LD50 [7]	Ratio [8]	ED50 (Mus musculus [9])	ED50 (Mus musculus [10])	inhibition in vivo at 25 mg/kg (Mus musculus [11])	Delta t (Mus musculus [12])	ED50 (Rattus norvegicus [13])	ED50 (Rattus norvegicus [14])	ED50 (Mus musculus [15])	ED50 (Rattus norvegicus [16])
Cl.Cl.Fc1ccc(N2CCN(CCCOc3ccc4c(c3)CCC4)CC2)cc1	100%	50 mg/kg	88%	-5 °C	10.3 mg/kg	43 mg/kg	> 2000 mg/kg	3.73								
Cc1cc2c(cc1OCCCN1CCN(c3ccccc3)CC1)CCC2.Cl.Cl			83%				> 2000 mg/kg	5.41	16 mg/kg	56 mg/kg	94%	-2.5 °C	16.6 mg/kg	> 100 mg/kg		
CN(C)CCCN1c2ccccc2Sc2ccc(Cl)cc21 [CHLORPROMAZINE]				-1.5										15 mg/kg	17 mg/kg	10.1 mg/kg
